Converted amounts (≈) assume the structure as drawn.
What follows are compounds tested against Fatty acid synthase (Homo sapiens, UniProt P49327) (assay: Inhibitory concentration against purified human fatty acid synthase activity in ZR-75-1 breast cancer cells). Details: not given.
Fatty acid synthase, sequence (P49327 whole entry): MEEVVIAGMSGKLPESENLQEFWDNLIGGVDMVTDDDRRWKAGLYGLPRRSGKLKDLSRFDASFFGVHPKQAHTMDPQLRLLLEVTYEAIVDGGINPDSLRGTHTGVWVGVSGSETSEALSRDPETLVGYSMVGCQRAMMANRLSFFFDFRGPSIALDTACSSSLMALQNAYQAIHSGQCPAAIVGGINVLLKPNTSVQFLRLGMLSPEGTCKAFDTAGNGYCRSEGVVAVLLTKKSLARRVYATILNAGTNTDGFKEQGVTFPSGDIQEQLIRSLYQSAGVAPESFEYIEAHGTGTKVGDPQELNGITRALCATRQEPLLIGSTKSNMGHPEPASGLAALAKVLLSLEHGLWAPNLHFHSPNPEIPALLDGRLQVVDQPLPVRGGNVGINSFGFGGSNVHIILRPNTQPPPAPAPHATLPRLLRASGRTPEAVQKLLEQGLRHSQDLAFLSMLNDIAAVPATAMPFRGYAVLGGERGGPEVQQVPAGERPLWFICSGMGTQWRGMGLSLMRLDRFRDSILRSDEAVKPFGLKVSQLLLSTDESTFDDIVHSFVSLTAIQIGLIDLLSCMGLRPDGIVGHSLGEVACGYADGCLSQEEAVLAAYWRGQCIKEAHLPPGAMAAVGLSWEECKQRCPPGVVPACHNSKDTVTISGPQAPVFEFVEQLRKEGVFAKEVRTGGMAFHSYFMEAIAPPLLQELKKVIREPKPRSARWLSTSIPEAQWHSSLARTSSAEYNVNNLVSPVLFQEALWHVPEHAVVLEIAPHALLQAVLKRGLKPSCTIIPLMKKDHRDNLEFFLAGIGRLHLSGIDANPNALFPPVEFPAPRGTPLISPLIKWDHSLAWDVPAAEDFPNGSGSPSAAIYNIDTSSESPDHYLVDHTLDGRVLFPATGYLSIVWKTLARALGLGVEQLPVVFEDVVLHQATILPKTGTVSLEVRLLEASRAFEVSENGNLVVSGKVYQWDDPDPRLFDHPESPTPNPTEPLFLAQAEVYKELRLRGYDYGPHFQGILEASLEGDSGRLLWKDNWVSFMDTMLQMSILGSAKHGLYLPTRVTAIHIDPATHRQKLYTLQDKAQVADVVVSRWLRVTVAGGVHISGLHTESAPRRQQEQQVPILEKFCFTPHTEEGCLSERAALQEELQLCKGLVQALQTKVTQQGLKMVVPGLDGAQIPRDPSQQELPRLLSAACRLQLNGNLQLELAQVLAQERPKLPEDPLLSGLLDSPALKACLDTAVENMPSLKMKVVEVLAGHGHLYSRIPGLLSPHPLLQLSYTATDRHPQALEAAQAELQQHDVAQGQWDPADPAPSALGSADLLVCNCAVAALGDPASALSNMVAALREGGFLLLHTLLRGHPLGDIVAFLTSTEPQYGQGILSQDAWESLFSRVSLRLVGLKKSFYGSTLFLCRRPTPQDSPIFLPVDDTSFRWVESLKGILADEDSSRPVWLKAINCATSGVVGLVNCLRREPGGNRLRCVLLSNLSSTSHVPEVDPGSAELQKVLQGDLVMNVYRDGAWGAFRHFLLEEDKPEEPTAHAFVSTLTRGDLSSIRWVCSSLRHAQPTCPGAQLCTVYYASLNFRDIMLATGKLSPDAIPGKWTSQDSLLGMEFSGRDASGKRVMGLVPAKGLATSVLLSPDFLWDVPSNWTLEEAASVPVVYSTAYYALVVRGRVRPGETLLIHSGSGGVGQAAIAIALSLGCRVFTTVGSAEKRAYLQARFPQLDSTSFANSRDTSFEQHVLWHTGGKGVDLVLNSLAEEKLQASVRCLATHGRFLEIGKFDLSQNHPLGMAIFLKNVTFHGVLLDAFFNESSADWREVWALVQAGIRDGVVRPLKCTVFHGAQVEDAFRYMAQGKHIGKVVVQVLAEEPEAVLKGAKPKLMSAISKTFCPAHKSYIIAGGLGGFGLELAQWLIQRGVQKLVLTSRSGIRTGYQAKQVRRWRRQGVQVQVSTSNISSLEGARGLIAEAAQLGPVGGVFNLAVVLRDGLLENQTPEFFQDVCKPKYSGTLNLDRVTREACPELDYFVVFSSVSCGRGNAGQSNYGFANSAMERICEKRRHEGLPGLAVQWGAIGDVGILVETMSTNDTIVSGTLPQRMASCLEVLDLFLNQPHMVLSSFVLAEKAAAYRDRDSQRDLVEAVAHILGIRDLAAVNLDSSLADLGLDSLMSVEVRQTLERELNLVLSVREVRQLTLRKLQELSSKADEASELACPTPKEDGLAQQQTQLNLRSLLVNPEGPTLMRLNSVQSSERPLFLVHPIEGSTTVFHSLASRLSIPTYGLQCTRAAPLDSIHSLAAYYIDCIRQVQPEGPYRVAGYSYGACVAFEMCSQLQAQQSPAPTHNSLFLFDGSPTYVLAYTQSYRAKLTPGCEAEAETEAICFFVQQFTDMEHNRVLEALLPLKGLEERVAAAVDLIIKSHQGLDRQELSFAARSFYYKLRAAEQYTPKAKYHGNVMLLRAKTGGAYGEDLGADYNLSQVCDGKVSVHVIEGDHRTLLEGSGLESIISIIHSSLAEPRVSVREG
Outline: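 FAS purified from ZR-75-1 human breast cancer cells (2 µg per well). Overall reaction read at 37 °C as malonyl-CoA-dependent NADPH oxidation at 340 nm, every 10 s for 5 min. Average of duplicate runs; neg means IC50 > 50 µg/mL.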
`CCCCCC[C@@]1(C)SC(=O)C=C1OCCCCCl` gave an IC50 greater than 164 µM.
Work on `C=CCC1(CC=C)C(=O)S[C@](C)(CCCCCCCC)C1=O` yielded an IC50 greater than 155 µM.
`C=CCOC1=CC(=O)S[C@]1(C)CCCCCCCC` showed an IC50 greater than 177 µM.
For `CCCCCC[C@@]1(C)SC(=O)C=C1OCC(=O)OCC`, the IC50 was greater than 166 µM.
With `C=CCC1(C)C(=O)S[C@](C)(CCCCCCCC)C1=O` (stereo partly drawn) the IC50 was greater than 169 µM.
`CCCCCC[C@@]1(C)SC(=O)C=C1OCC(=O)NCC(=O)OC` gave an IC50 greater than 146 µM.
Compound `COC1=CC(=O)S[C@]1(C)Cc1ccccc1` has an IC50 greater than 213 µM.
In the case of `CCCCCCCC[C@@]1(C)SC(=O)C=C1OCCCCCl`, the IC50 is reported as greater than 150 µM.
In the case of `CCCCCCCC[C@@]1(C)SC(O)=C(C(=O)OC)C1=O`, the IC50 is reported as greater than 166 µM.
For `CCCCCC[C@@]1(C)SC(O)=CC1=O`, the IC50 was greater than 233 µM.
With `C=CCOC1=C(C)C(=O)S[C@]1(C)CCCCCCCC` the IC50 was greater than 169 µM.
Work on `CCCCCCCC[C@@]1(C)SC(O)=C(C(=O)C(F)(F)F)C1=O` yielded an IC50 of 121 µM.
Work on `CCCCCC[C@@]1(C)SC(=O)C=C1OCC(=O)NCCCBr` yielded an IC50 greater than 127 µM.
Compound `CCCCCCCC[C@@]1(C)SC(=O)C=C1OC(=O)CC` has an IC50 greater than 168 µM.
`CCCCCCCC[C@@]1(C)SC(=O)C=C1OCC(=O)O` showed an IC50 greater than 166 µM.
In the case of `C=CCOC1=CC(=O)S[C@]1(C)CCCCCC`, the IC50 is reported as greater than 197 µM.
In the case of `C=CCC1=C(O)S[C@](C)(CCCCCCCC)C1=O`, the IC50 is reported as 9.91 µM.
`C#CCOC1=CC(=O)S[C@]1(C)CCCCCC` showed an IC50 greater than 198 µM.
For `CCCCCCCC[C@@]1(C)SC(=O)C(C)=C1OC`, the IC50 was greater than 185 µM.
`C=C/C(C)=C/[C@@]1(C)SC(=O)C(C)=C1O` (stereo in doubt; form 1) [THIOLACTOMYCIN] was tested, and the IC50 was 100 µM.

These compounds were tested on MCF7 (assay: Inhibitory concentration against fatty acid synthesis in MCF-7 breast cancer cells). Details: Homo sapiens, MCF7; read-out: IC50.
Assay type: functional, cell-based, Homo sapiens
`CCCCCC[C@@]1(C)SC(=O)C=C1OCCCCCl` showed an IC50 of 8.6 µg/mL (≈ 28.2 µM).
With `C=CCC1(CC=C)C(=O)S[C@](C)(CCCCCCCC)C1=O` the IC50 was greater than 50 µg/mL.
`C=CCOC1=CC(=O)S[C@]1(C)CCCCCCCC` gave an IC50 greater than 50 µg/mL.
In the case of `CCCCCC[C@@]1(C)SC(=O)C=C1OCC(=O)OCC`, the IC50 is reported as 14.2 µg/mL (≈ 47.3 µM).
`C=CCC1(C)C(=O)S[C@](C)(CCCCCCCC)C1=O` (stereo partly drawn) showed an IC50 greater than 50 µg/mL.
`CCCCCC[C@@]1(C)SC(=O)C=C1OCC(=O)NCC(=O)OC` was tested, and the IC50 was 9.8 µg/mL (≈ 28.5 µM).
For `COC1=CC(=O)S[C@]1(C)Cc1ccccc1`, the IC50 was greater than 50 µg/mL.
With `CCCCCCCC[C@@]1(C)SC(=O)C=C1OCCCCCl` the IC50 was greater than 50 µg/mL.
`CCCCCCCC[C@@]1(C)SC(O)=C(C(=O)OC)C1=O` showed an IC50 of 18.7 µg/mL (≈ 62.2 µM).
`CCCCCC[C@@]1(C)SC(O)=CC1=O` showed an IC50 of 16.5 µg/mL (≈ 77 µM).
With `C=CCOC1=C(C)C(=O)S[C@]1(C)CCCCCCCC` the IC50 was greater than 50 µg/mL.
`CCCCCCCC[C@@]1(C)SC(O)=C(C(=O)C(F)(F)F)C1=O` showed an IC50 of 14.7 µg/mL (≈ 43.4 µM).
With `CCCCCC[C@@]1(C)SC(=O)C=C1OCC(=O)NCCCBr` the IC50 was 6.7 µg/mL (≈ 17.1 µM).
`CCCCCCCC[C@@]1(C)SC(=O)C=C1OC(=O)CC` showed an IC50 of 22.6 µg/mL (≈ 75.7 µM).
Work on `CCCCCCCC[C@@]1(C)SC(=O)C=C1OCC(=O)O` yielded an IC50 of 13.8 µg/mL (≈ 45.9 µM).
Compound `C=CCOC1=CC(=O)S[C@]1(C)CCCCCC` has an IC50 greater than 50 µg/mL.
Compound `C=CCC1=C(O)S[C@](C)(CCCCCCCC)C1=O` has an IC50 of 34.8 µg/mL (≈ 123 µM).
`C#CCOC1=CC(=O)S[C@]1(C)CCCCCC` was tested, and the IC50 was 21.9 µg/mL (≈ 86.8 µM).
`CCCCCCCC[C@@]1(C)SC(=O)C(C)=C1OC` showed an IC50 greater than 50 µg/mL.
Compound `C=C/C(C)=C/[C@@]1(C)SC(=O)C(C)=C1O` (stereo in doubt; form 1) [THIOLACTOMYCIN] has an IC50 of 38.4 µg/mL (≈ 183 µM).

What follows are compounds tested on MCF7 (assay: Inhibitory concentration against MCF-7 breast cancer cells in XTT assay (non radioactive assay)). Details: Homo sapiens, MCF7; read-out: IC50.
Assay type: functional, cell-based, Homo sapiens
Outline: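 MCF-7 human breast cancer cells, cytotoxicity measured by XTT cell proliferation assay (nonradioactive). The procedure was adapted from the kit instructions. IC50 is the average of duplicate runs.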
In the case of `CCCCCC[C@@]1(C)SC(=O)C=C1OCCCCCl`, the IC50 is reported as 20.8 µg/mL (≈ 68.2 µM).
Work on `C=CCC1(CC=C)C(=O)S[C@](C)(CCCCCCCC)C1=O` yielded an IC50 of 40.5 µg/mL (≈ 126 µM).
With `C=CCOC1=CC(=O)S[C@]1(C)CCCCCCCC` the IC50 was 14.5 µg/mL (≈ 51.3 µM).
In the case of `CCCCCC[C@@]1(C)SC(=O)C=C1OCC(=O)OCC`, the IC50 is reported as 39.6 µg/mL (≈ 132 µM).
`C=CCC1(C)C(=O)S[C@](C)(CCCCCCCC)C1=O` (stereo partly drawn) showed an IC50 of 40.5 µg/mL (≈ 137 µM).
Compound `CCCCCC[C@@]1(C)SC(=O)C=C1OCC(=O)NCC(=O)OC` has an IC50 of 40.5 µg/mL (≈ 118 µM).
`CCCCCCCC[C@@]1(C)SC(=O)C=C1OCCCCCl` gave an IC50 of 35.3 µg/mL (≈ 106 µM).
`CCCCCCCC[C@@]1(C)SC(O)=C(C(=O)OC)C1=O` gave an IC50 of 47.2 µg/mL (≈ 157 µM).
`CCCCCC[C@@]1(C)SC(O)=CC1=O` gave an IC50 greater than 80 µg/mL.
`C=CCOC1=C(C)C(=O)S[C@]1(C)CCCCCCCC` was tested, and the IC50 was 34.7 µg/mL (≈ 117 µM).
`CCCCCCCC[C@@]1(C)SC(O)=C(C(=O)C(F)(F)F)C1=O` was tested, and the IC50 was 18.4 µg/mL (≈ 54.4 µM).
`CCCCCC[C@@]1(C)SC(=O)C=C1OCC(=O)NCCCBr` gave an IC50 of 21 µg/mL (≈ 53.5 µM).
`CCCCCCCC[C@@]1(C)SC(=O)C=C1OC(=O)CC` was tested, and the IC50 was 26.8 µg/mL (≈ 89.8 µM).
`C=CCOC1=CC(=O)S[C@]1(C)CCCCCC` was tested, and the IC50 was 9 µg/mL (≈ 35.4 µM).
`C=CCC1=C(O)S[C@](C)(CCCCCCCC)C1=O` showed an IC50 of 44.4 µg/mL (≈ 157 µM).
`C#CCOC1=CC(=O)S[C@]1(C)CCCCCC` gave an IC50 of 8.9 µg/mL (≈ 35.3 µM).
`CCCCCCCC[C@@]1(C)SC(=O)C(C)=C1OC` showed an IC50 of 17.3 µg/mL (≈ 64 µM).
`C=C/C(C)=C/[C@@]1(C)SC(=O)C(C)=C1O` (stereo in doubt; form 1) [THIOLACTOMYCIN] was tested, and the IC50 was greater than 80 µg/mL.
